We go through one compound from ChEMBL document CHEMBL1132244, “Benzodiazepine receptor ligands. 4. Synthesis and pharmacological evaluation of 3-heteroaryl-8-chloropyrazolo[5,1-c][1,2,4] benzotriazine 5-oxides” (J Med Chem, 1999).

For data set [1], the system named is Mus musculus. Nature of the data set: (§1) Anticonvulsant activity against MES-induced hindlimb extension at 100 mg/kg dose. In kind it is organism-based. More on the design: dose 100 mg/kg. The following applies: in vivo. The procedure, abridged: (§2)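 Male Swiss-Webster mice (22–26 g) received drug in 1% CMC (10 mL/kg) 30 min before maximal electroshock through transcorneal electrodes (40 mA, 50 Hz, 0.2 s). The end point was tonic hindlimb extension, and lethality was also noted. The incidence of non-convulsing mice was analysed by χ² test.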

Data set [2] concerns Mus musculus. Description: (§3) Anticonvulsant activity against MES-induced hindlimb extension at 30 mg/kg dose. The class given is ADME, organism-based. Also on record: dose 30 mg/kg. The following applies: in vivo. In short, it runs like this: as §2
Data set [3] concerns Mus musculus. Description: Antianxiety activity was measured based on light/dark box thus calculated no of crosses of mice at 3 mg/kg dose. In kind it is functional. The procedure, abridged:
(§4)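 Male Swiss-Webster mice, 22–26 g, dosed orally with drug or 1% CMC vehicle (10 mL/kg), placed 30 min later in the centre of the lit side of a two-compartment light/dark box (60-W bulb 400 mm above the white floor). Time in the lit side and number of crossings counted over 5 min. Student's t-test.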

The subject of data set [4] is Mus musculus. Description: (§5) Anticonvulsant activity against MES-induced hindlimb extension at 300 mg/kg dose. In kind it is ADME, organism-based. Also on record: dose 300 mg/kg. As to conditions: in vivo. In short, it runs like this:
as §2

In data set [5] the test system is Mus musculus. Described as §3. In kind it is functional.
Data set [6] relates to Mus musculus. Nature of the data set: Muscle relaxant effect measured by rotarod test at 300 mg/Kg dose in mice. In kind it is functional. In short, it runs like this:
(§6)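 Motor coordination on the rota rod in male Swiss-Webster mice (22–26 g) after oral dosing in 1% CMC (10 mL/kg), tested 30 min post-dose. Student's t-test.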

Data set [7] relates to Mus musculus. Description: Anticonvulsant activity against PTZ induced atacks at 30 mg/kg dose. In kind it is functional.
Data set [8] concerns Mus musculus. Description: Anticonvulsant activity against PTZ induced atacks at 300 mg/kg dose. In kind it is functional.
The test system of data set [9] is Mus musculus. Nature of the data set: Antianxiety activity was measured based on light/dark box thus calculated no of crosses of mice at 100 mg/kg dose. The class given is functional. The procedure, abridged:
as §4

Data set [10] deals with Mus musculus. Nature of the data set: Antianxiety activity was measured based on light/dark box thus calculated % time in light of mice at 10 mg/kg dose. In kind it is functional. In short, it runs like this: as §4
In data set [11] the test system is Mus musculus. Nature of the data set: Antianxiety activity was measured based on light/dark box thus calculated % time in light of mice at 30 mg/kg dose. The class given is functional. In short, it runs like this:
as §4

Data set [12] has as its system Mus musculus. Nature of the data set: Anticonvulsant activity against PTZ induced atacks at 100 mg/kg dose. In kind it is functional.
Data set [13] has as its system Mus musculus. Nature of the data set: Antianxiety activity was measured based on light/dark box thus calculated no of crosses of mice at 30 mg/kg dose. In kind it is functional. In short, it runs like this:
as §4

The subject of data set [14] is Mus musculus. The data set is described as §5. In kind it is functional.
The target in data set [15] is T1, GABA-A receptor; anion channel (Bos taurus) (UniProt P10063+P08220+P20237+P08219+P10064+P22300). Nature of the data set: The GABA ratio (GR) = IC50 compound + 10 uM GABA, performed in five independent experiments was calculated for the compound. The class given is protein-complex assay. The procedure, abridged: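 [3H]Ro15-1788 displacement from GABA-depleted bovine cortex membranes (0.2 nM ligand, 90 min, 0 °C, Tris-citrate pH 7.4). IC50 measured without and with 10 μM GABA and the ratio taken; five independent experiments.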

Data set [16] has as its system Mus musculus. Nature of the data set: Muscle relaxant effect measured by rotarod test at 30 mg/Kg dose in mice. In kind it is functional. The procedure, abridged: as §6
In data set [17] the test system is Mus musculus. Nature of the data set: Antianxiety activity was measured based on light/dark box thus calculated % time in light of mice at 100 mg/kg dose. In kind it is functional. The procedure, abridged:
as §4

The test system of data set [18] is Mus musculus. Nature of the data set: Antianxiety activity was measured based on light/dark box thus calculated no of crosses of mice at 10 mg/kg dose. In kind it is functional. The procedure, abridged: as §4
Data set [19] relates to Mus musculus. Description: Muscle relaxant effect measured by rotarod test at 100 mg/Kg dose in mice. The class given is functional. The procedure, abridged:
as §6
(In general: In the rotarod test animals must keep their balance on a rotating rod.)

Data set [20] has as its target GABA-A receptor; anion channel. Description: Displacement of [3H]Ro-151788 from GABA-A benzodiazepine receptor of bovine brain membranes. The class given is cell membranes, Bos taurus. In short, it runs like this:
(§7)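 Washed bovine cerebral cortex membranes, with endogenous GABA removed by Triton X-100/37 °C washes, incubated with ~0.2 nM [3H]Ro15-1788 (Kd 0.60 nM) in 50 mM Tris-citrate pH 7.4 for 90 min at 0 °C, then filtered. Nonspecific binding defined with 10 μM diazepam. Screening at 10 μM; Ki from IC50 by Cheng–Prusoff; five determinations, mean ± SEM.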
Background: Loss of bound radioactivity is the signal in a displacement assay; it reports binding, not function.

The test system of data set [21] is Mus musculus. Nature of the data set: Antianxiety activity was measured based on light/dark box thus calculated % time in light of mice at 3 mg/kg dose. The class given is functional. In short, it runs like this:
as §4

Data set [22] has as its target T1, GABA-A receptor; anion channel (Bos taurus). Nature of the data set: Percentage inhibition of [3H]Ro-151788 binding to GABA-A benzodiazepine receptor in bovine brain membrane at 10 uM. The class given is cell membranes. In short, it runs like this:
as §7

In data set [23] the test system is Mus musculus. Described as §1. In kind it is functional.

Usually Ki stands for the equilibrium dissociation constant of an inhibitor or competing ligand from its target. A lower Ki goes with higher affinity. A word on the inhibition: it is how much of the control response was suppressed. The low end stands for a response near the control, the high end for a response far below the control. In the case of `[O-][n+]1nc2c(-c3cccs3)cnn2c2cc(Cl)ccc21`, the figures for the Lethality in the data set with Mus musculus [1], in the data set on Mus musculus [2] and in the data set with Mus musculus [4] were 20%, 18.2% and 8.3%, respectively. For the same compound, the No. of crosses in the data set with Mus musculus [3] is reported as 15; in the data set with Mus musculus [9] it was 18.4; with Mus musculus [13], 17.6; in the data set on Mus musculus [18], 20. The Extension with Mus musculus [5], with Mus musculus [14] and in the data set with Mus musculus [23] was 0% each time. Moreover, the No. of falls with Mus musculus [6] is recorded as 0.2; with Mus musculus [16], 0; in the data set on Mus musculus [19], 0.08. Also, the Atttacks in the data set on Mus musculus [7] was 10%; in the data set with Mus musculus [8], 12.5%; with Mus musculus [12], 16.6%. Also, the Time in flight is reported as 122.2% in the data set with Mus musculus [10], 11.5% in the data set on Mus musculus [11], 114.5% with Mus musculus [17] and 88.9% in the data set on Mus musculus [21]. For the same compound, in [15], the GR is 1.54. In addition, in data set [20], the Ki is 10.3 nM. The inhibition in [22] came to 82%.
